Assay [1] addresses T1, Alpha-1B adrenergic receptor (Homo sapiens, UniProt P35368).
T1 sequence (P35368 whole entry): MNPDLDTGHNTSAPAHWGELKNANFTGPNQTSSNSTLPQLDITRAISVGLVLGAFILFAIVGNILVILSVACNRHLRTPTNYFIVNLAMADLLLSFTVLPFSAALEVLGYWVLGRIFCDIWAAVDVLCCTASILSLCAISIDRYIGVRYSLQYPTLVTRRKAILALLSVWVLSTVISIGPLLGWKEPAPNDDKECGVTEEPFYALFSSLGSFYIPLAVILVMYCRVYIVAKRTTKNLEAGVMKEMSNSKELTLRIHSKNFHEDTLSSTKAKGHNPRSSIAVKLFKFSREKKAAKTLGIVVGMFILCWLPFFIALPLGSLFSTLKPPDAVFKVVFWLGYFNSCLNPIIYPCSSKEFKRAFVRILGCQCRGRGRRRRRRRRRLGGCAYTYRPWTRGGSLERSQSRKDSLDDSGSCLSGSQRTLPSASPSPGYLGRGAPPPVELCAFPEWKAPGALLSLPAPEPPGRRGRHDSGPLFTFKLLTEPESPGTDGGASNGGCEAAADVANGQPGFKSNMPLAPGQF
The assay can be described thus: Displacement of [3H]prazosin from human Alpha-1B adrenoceptor expressed in CHO cells. Format: cell-based. The method in brief: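 Membranes ([…], as printed) from CHO cells stably expressing the cloned human α1b subtype were incubated with 0.1–0.4 nM [³H]prazosin and competitor (1 pM up to the top concentration) in 50 mM Tris-HCl, pH 7.4, for 30 min at 25 °C. Non-specific binding was defined with phentolamine, and incubations ended by filtration. Ki was derived from IC50 by Cheng–Prusoff. Reported as pKi from 2–3 triplicate experiments.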

The species named for assay [2] is Rattus norvegicus. The assay can be described thus: Selectivity ratio of Ki for alpha1A adrenoceptor in Wistar rat vas deferens to Ki for Alpha-1D adrenoceptor in Wistar rat thoracic aorta. In kind it is tissue-based.
Assay [3] addresses T2, Alpha-1D adrenergic receptor (Rattus norvegicus, UniProt P23944).
T2 sequence (P23944 whole entry): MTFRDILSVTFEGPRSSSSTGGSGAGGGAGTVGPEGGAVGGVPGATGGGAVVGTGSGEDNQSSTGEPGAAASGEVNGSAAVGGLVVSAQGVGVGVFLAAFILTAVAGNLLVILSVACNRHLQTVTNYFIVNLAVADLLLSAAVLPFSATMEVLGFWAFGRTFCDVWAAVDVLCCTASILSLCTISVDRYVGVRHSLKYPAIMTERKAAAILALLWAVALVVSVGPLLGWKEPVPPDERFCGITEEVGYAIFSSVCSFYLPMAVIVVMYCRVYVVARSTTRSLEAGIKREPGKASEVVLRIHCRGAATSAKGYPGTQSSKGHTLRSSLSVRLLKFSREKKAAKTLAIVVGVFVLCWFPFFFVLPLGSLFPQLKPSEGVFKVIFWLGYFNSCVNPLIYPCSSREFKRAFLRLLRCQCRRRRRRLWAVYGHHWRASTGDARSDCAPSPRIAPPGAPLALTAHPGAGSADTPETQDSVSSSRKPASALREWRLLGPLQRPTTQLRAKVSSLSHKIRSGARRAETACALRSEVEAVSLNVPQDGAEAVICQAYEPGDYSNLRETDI
The assay can be described thus: Antagonist activity at Alpha-1D adrenoceptor in Wistar rat thoracic aorta assessed as noradrenaline induced contractions after 30 mins.

Assay [4] in a line: Selectivity ratio of Ki for human alpha1A adrenoceptor to Ki for human Alpha-1D adrenoceptor. The procedure, abridged: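 Subtype selectivity is the antilog of the difference between pKi values, from [³H]prazosin displacement (0.1–0.4 nM, 30 min, 25 °C, pH 7.4) at cloned human α1a, α1b and α1d receptors in CHO membranes. Ki values came from IC50 via Cheng–Prusoff.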
Assay [5] is filed under the species Rattus norvegicus. The assay can be described thus: Selectivity ratio of EC50 for alpha1D adrenoceptor in Wistar rat thoracic aorta to EC50 for Alpha-1B adrenoceptor in Wistar rat spleen. In kind it is tissue-based.
Assay [6] has as its target T3, Alpha-1A adrenergic receptor (Homo sapiens, UniProt P35348).
T3 sequence (P35348 whole entry): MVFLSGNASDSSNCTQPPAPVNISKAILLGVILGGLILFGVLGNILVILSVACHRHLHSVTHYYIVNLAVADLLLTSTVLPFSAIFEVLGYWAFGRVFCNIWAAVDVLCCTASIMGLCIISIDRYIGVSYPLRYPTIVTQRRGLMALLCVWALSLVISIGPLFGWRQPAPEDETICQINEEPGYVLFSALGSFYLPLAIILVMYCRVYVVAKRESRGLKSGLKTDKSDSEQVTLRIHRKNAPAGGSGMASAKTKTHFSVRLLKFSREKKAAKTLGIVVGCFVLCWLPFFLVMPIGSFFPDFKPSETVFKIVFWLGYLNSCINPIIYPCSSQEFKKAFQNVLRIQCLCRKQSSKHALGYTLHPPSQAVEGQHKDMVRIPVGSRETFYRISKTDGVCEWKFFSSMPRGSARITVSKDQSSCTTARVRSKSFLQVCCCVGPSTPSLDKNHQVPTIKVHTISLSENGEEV
The assay can be described thus: Displacement of [3H]prazosin from human alpha1A adrenoceptor expressed in CHO cells. In kind it is cell-based. The procedure, abridged:
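Membranes ([…], as printed) from CHO cells stably expressing the cloned human α1a subtype were incubated with 0.1–0.4 nM [³H]prazosin and competitor (1 pM up to the top concentration) in 50 mM Tris-HCl, pH 7.4, for 30 min at 25 °C. Non-specific binding was defined with phentolamine, and incubations ended by rapid filtration. IC50 was converted to Ki by Cheng–Prusoff. Reported as pKi from 2–3 triplicate experiments.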

For assay [7], the target named is T4, Alpha-1A adrenergic receptor (Rattus norvegicus) (UniProt P43140).
T4 sequence (whole entry): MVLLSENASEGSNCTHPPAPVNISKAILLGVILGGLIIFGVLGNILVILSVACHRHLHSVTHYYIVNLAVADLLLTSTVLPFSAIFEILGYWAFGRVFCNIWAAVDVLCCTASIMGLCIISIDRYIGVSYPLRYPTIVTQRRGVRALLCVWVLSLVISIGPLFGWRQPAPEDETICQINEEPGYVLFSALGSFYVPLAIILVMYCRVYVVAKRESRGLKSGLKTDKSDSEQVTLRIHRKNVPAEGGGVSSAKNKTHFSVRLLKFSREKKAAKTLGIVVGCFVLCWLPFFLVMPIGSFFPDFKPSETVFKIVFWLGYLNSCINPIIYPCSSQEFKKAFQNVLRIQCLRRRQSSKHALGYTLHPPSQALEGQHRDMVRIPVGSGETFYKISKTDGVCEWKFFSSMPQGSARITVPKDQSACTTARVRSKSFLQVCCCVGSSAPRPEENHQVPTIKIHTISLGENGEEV
The assay can be described thus: Antagonist activity at alpha1A adrenoceptor in Wistar rat vas deferens assessed as noradrenaline induced contractions after 30 mins. Format: functional, tissue-based. The procedure, abridged:
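Prostatic portions (2 cm) of vas deferens from male Wistar rats (275–300 g) were held under 0.35 g tension in Tyrode solution at 37 °C with cocaine present. Tissues were equilibrated 45 min, primed twice with noradrenaline, then given a cumulative isotonic noradrenaline curve.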

Usually Ki stands for the equilibrium dissociation constant of an inhibitor or competing ligand from its target. The Kb is the equilibrium dissociation constant of an antagonist, usually derived from a functional assay. Turning to `COc1ccc(C[C@@H](C)NCCOc2ccccc2OCC(F)(F)F)cc1S(N)(=O)=O`, the inhibition constant (Ki) in assay [1] is 5.5 nM; in assay [6], 0.603 nM. Moreover, the values for the Selectivity ratio in the assay filed under Rattus norvegicus [2] and in the assay listed under Rattus norvegicus [5] were 4 and 1, respectively. Also, the Kb in assay [3] is 0.955 nM. Also, in assay [4], the Ki ratio is 2.

The term pKb denotes −log10 of the Kb, conventionally taken in molar units. Turning to `COc1ccc(C[C@@H](C)NCCOc2ccccc2OCc2ccccc2)cc1S(N)(=O)=O`, the Ki in assay [1] is 2.09 nM; in assay [6], 0.347 nM. Moreover, the negative-log Kb (pKb) in assay [7] was 9.66. The Selectivity ratio was found to be 3 in the assay filed under Rattus norvegicus [2] and 4 in the assay filed under Rattus norvegicus [5]. The Ki ratio in assay [4] turned out to be 0.9.

Take `COc1ccc(C[C@@H](C)NCCOc2ccccc2OC(C)C)cc1S(N)(=O)=O`: the figures for the Ki in assay [1] and in assay [6] were 1.91 nM and 0.339 nM, respectively. For the same compound, the pKb in assay [7] came to 9.66. The figures for the Selectivity ratio in the assay filed under Rattus norvegicus [2] and in the assay listed under Rattus norvegicus [5] were 2 and 3, respectively. In addition, the antagonist equilibrium constant (Kb) in assay [3] was 0.501 nM. Besides, the Ki ratio in assay [4] is listed as 0.7.

On to `COc1ccc(C[C@@H](C)NC[C@H]2Oc3ccccc3O[C@H]2C)cc1S(N)(=O)=O`, for which the inhibitory constant (Ki) in assay [1] was 67.6 nM; in assay [6], 19.1 nM. In addition, the Selectivity ratio in the assay filed under Rattus norvegicus [2] amounted to 2; in the assay filed under Rattus norvegicus [5], 0.5. The Kb in assay [3] is 60.3 nM. In addition, the Ki ratio in assay [4] is 0.9.

With `COc1ccc(C[C@@H](C)NC[C@@H]2Oc3ccccc3O[C@@H]2C)cc1S(N)(=O)=O`, the results for the Ki in assay [1] and in assay [6] were 31.6 nM and 11.5 nM, respectively. Also, the Selectivity ratio in the assay filed under Rattus norvegicus [2] came out at 1; in the assay filed under Rattus norvegicus [5], 0.8. The Kb in assay [3] was 21.4 nM. The Ki ratio in assay [4] is reported as 1.

The values above are taken from ChEMBL document CHEMBL1629492 (Eur J Med Chem, 2010).
